The source of these data is ChEMBL document CHEMBL1125245, “Quinolone antibacterials: preparation and activity of bridged bicyclic analogues of the C7-piperazine” (J Med Chem, 1991).

Test [1] relates to Streptococcus pneumoniae. Nature of the test: In vivo protection against gram-positive Streptococcus pneumonia (SV-1) in mouse after oral administration. In kind it is functional. The note with it: read-out: PD50.
The test system of test [2] is Escherichia coli. The test is described as follows: In vivo protection against gram-negative Escherichia coli vogel in mouse after subcutaneous administration. To be noted: sc, read-out: PD50.
Test [3] is described as follows: Compound evaluated in vitro against five gram-positive bacterial strains and geometric means of the minimum inhibitory concentrations (MIC) reported. In kind it is functional. Further details: unit not given here. Put shortly: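 Geometric mean MIC across five Gram-positive strains, taken as antilog of the averaged log MIC values.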
Test [4] concerns Streptococcus pneumoniae. The test is described as follows: In vivo protection against gram-positive Streptococcus pneumonia (SV-1) in mouse after subcutaneous administration. To be noted: sc, read-out: PD50. In kind it is functional.
In test [5] the test system is Escherichia coli. The test is described as follows: In vivo protection against gram-negative Escherichia coli vogel in mouse after oral administration. To be noted: read-out: PD50.
For the next test, the target named is DNA gyrase (Escherichia coli, UniProt P0AES4+P0AES6). The test is described as follows: Compound evaluated in vitro for the ability to inhibit gyrase. In kind it is protein-complex assay. To be noted: read-out: I50 (converted). The method in brief:
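DNA gyrase isolated from Escherichia coli H560 cells; inhibition given as I50.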

The nature of test [6]: Compound evaluated in vitro against five gram-negative bacterial strains and geometric means of the minimum inhibitory concentrations (MIC) reported. In kind it is functional. Further details: unit not given here. Put shortly:
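Geometric mean MIC across five Gram-negative strains (E. coli H560, E. coli Vogel, Enterobacter cloacae MA 2646, Klebsiella pneumoniae MGH-2, Proteus rettgeri M1771). Mean taken as antilog of the averaged log MIC values.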

For the compound `Nc1c(F)c(N2C[C@H]3CC2CN3)c(F)c2c1c(=O)c(C(=O)O)cn2C1CC1`, the ED50 in the test with Streptococcus pneumoniae [1] is above 100 mg/kg; in the test with Escherichia coli [2], 1 mg/kg; with Streptococcus pneumoniae [4] it was 13 mg/kg; with Escherichia coli [5], 5 mg/kg. For the same compound, the MIC in test [3] stood at 0.09; in test [6] it was 0.04. On DNA gyrase, the IC50 was 36.7 µM.
`Cl.N[C@@H]1C[C@H]2CC[C@@H](C1)N2c1nc2c(cc1F)c(=O)c(C(=O)O)cn2C1CC1`: the ED50 with Streptococcus pneumoniae [1] worked out at 29 mg/kg; in the test on Escherichia coli [2] it was 1.1 mg/kg; in the test on Streptococcus pneumoniae [4] it was 21 mg/kg; in the test on Escherichia coli [5], 2.1 mg/kg. Besides, the results for the MIC in test [3] and in test [6] were 0.46 and 0.25, respectively. At DNA gyrase, the IC50 is 42.8 µM.
On to `Cl.O=C(O)c1cn(C2CC2)c2nc(N3CC4CCCC3CN4)c(F)cc2c1=O` (stereo not drawn), for which the ED50 with Streptococcus pneumoniae [1] came to 25 mg/kg; in the test on Escherichia coli [2] it was 0.8 mg/kg; in the test with Streptococcus pneumoniae [4], 18 mg/kg; in the test with Escherichia coli [5], 2.3 mg/kg. Further, the values for the MIC in test [3] and in test [6] were 0.09 and 0.08, respectively. The IC50 at DNA gyrase was 7.34 µM.
`Nc1c(F)c(N2CC3CCCC2CN3)c(F)c2c1c(=O)c(C(=O)O)cn2C1CC1` (stereo not drawn): the ED50 stood at 35 mg/kg in the test with Streptococcus pneumoniae [1], 0.7 mg/kg in the test with Escherichia coli [2], 6.3 mg/kg in the test on Streptococcus pneumoniae [4] and 4.8 mg/kg in the test with Escherichia coli [5]. For the same compound, the MIC in test [3] amounted to 0.03; in test [6], 0.04. At DNA gyrase, the IC50 was 2.23 µM.
